From paper PMC2582146 (Biochemistry, 2008)
No end group written: not given here.

Legend:
full-length CAL = full-length CAL (Homo sapiens, UniProt Q9HD26); test: Fluorescence polarization direct binding, full-length CAL; conditions: 30 nM reporter titrated with full-length CAL
Procedure, shortened: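 Direct titration: full-length CAL pre-incubated 10–30 min at room temperature in FP buffer (storage buffer 25 mM Tris pH 8.5, 150 mM NaCl, 0.02% NaN3, 0.1 mM ATP, plus 0.1 mg/mL bovine IgG, 0.5 mM Thesit) containing fluorescent peptide. Serially diluted into the same buffer, then 10 min incubation and 15 min equilibration at 24 °C. Polarization read at ex 485/em 525 nm.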

CAL PDZ domain (CALP) [1] = target: T1, CAL PDZ domain (CALP) (Homo sapiens, UniProt Q9HD26); test: Fluorescence polarization competition binding, CALP with F*C-SSR5_10 reporter
Procedure, shortened: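 Competition FP using fluorescein-5-maleimide-labelled Cys-peptide reporter in FP buffer: storage buffer (25 mM Tris pH 8.5, 150 mM NaCl, 0.02% NaN3, 0.1 mM TCEP or 1 mM DTT) plus 0.1 mg/mL bovine IgG and 0.5 mM Thesit. Unlabelled Cys-peptides titrated into reporter–protein mix, 15 min at 24 °C. Ex 485/em 525 nm. Ki fit with free protein from exact cubic solution, using known reporter Kd.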

CAL PDZ domain (CALP) [2] = target: T1, CAL PDZ domain (CALP); test: Fluorescence polarization competition binding, CALP with F*C-GBG4_10 reporter
[3] = target: T2, NHERF1 PDZ2 domain (N1P2) (Homo sapiens, UniProt O14745); test: Fluorescence polarization direct binding, NHERF1 PDZ2; conditions: titration with increasing N1P2
T2 sequence (O14745 132-299): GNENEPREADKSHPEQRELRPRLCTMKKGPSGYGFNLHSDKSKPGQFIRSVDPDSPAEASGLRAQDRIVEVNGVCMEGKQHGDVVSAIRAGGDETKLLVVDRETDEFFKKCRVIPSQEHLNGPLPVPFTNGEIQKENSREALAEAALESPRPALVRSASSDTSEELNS

[4] = target: T3, NHERF1 PDZ1 domain (N1P1) (Homo sapiens, UniProt O14745); test: Fluorescence polarization direct binding, NHERF1 PDZ1; conditions: titration with increasing N1P1
T3 sequence (O14745 1-139): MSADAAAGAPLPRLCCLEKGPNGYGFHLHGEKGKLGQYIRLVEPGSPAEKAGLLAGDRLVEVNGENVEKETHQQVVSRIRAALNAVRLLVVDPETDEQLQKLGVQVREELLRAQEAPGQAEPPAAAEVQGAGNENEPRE

## CC(C)C[C@H](NC(=O)[C@H](CCCNC(=N)N)NC(=O)[C@@H](NC(=O)[C@H](CC(=O)O)NC(=O)[C@H](CCC(N)=O)NC(=O)[C@@H](NC(=O)[C@H](CCC(=O)O)NC(=O)[C@H](CCC(=O)O)NC(=O)[C@H](CCC(=O)O)NC(=O)[C@@H](NC(=O)c1ccc2c(c1)C(=O)OC21c2ccc(O)cc2Oc2cc(O)ccc21)[C@@H](C)O)C(C)C)[C@@H](C)O)C(=O)O [F*-CFTR10]
full-length CAL
  interaction in FP titration: too weak to be fit

## CREKKFFSTIL [C-GBG4_10]
CAL PDZ domain (CALP) [1]
  Ki: 63 ± 15 µM
CAL PDZ domain (CALP) [2]
  Ki: 109 ± 12 µM

## F*C-SCR6: fluorescent reporter peptide with a scrambled sequence (C(fluorescein‑5‑maleimide)QVTLDR)
[3]
  FP shift of reporter: neither domain caused an FP shift
[4]
  FP shift of reporter: neither domain caused an FP shift
